Calls of active or inactive are those of the source. The rule behind the calls is not given here. Positions of bridges follow the written chain, without caps; N, C: chain ends. Residues, ends and D or L forms follow the SMILES beside them.
Tests used:
[1] = Inhibition of Dengue Virus 2 NS2B-NS3 protease using Benzoyl-Nle-Lys-Arg-Arg-AMC as substrate incubated for 3 mins prior to substrate addition by fluorimetric analysis; parameters: species or system dengue virus type 2
Summary of the method: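 Ki by Dixon plot (1/v vs inhibitor) at 33 and 66 μM substrate. Fluorescence ex 356/em 438 nm; triplicate means.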

[2] = Chemical stability at 16. 7 uM measured every 30 mins of 2.5 hrs in presence of Dengue Virus 2 NS2B-NS3 protease; format: physicochemical
[3] = Inhibition of trypsin using N-benzoyl-DL-arginine-p-nitroanilide as substrate by […] analysis
[4] = Drug degradation assessed as compound activity lost at 3.3 uM measured every 30 mins of 2.5 hrs in presence of Dengue Virus 2 NS2B-NS3 protease; format: physicochemical; conditions: Dengue virus 2, Dengue virus 2 NS2B-NS3 protease; read-out: Drug degradation
[5] = Drug degradation assessed as compound activity lost at 6.7 uM measured every 30 mins of 2.5 hrs in presence of Dengue Virus 2 NS2B-NS3 protease; format: physicochemical; conditions: Dengue virus 2, Dengue virus 2 NS2B-NS3 protease; read-out: Drug degradation
[6] = Chemical stability assessed as compound remaining after 4 hrs in presence of cathepsin S; format: physicochemical
Summary of the method: (§1)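 Peptide incubated with trypsin in 0.05 M Tris-HCl pH 7.8, 20 mM CaCl2 at 37 °C, or with cathepsin S in 50 mM NaAc pH 4.5, 25 mM NaCl, 5 mM DTT at room temperature. Digests analysed on HPLC C18 analytical column for remaining intact peptide.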

[7] = Chemical stability assessed as compound remaining after 4 hrs in presence of trypsin; format: physicochemical; conditions: read-out: Stability; summary of the method: as §1
dengue virus type 2 = assay: Inhibition of Dengue Virus 2 NS2B-NS3 protease using Benzoyl-Nle-Lys-Arg-Arg-AMC as substrate at 167 uM incubated for 3 mins prior to substrate addition by fluorimetric analysis
Summary of the method: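 Enzyme preincubated with inhibitor for 3 min at 37 °C before adding Bz-Nle-Lys-Arg-Arg-AMC substrate. Residual activity read by fluorescence, excitation 356 nm, emission 438 nm. Triplicate measurements averaged.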

[8] = Chemical stability after 30 mins in presence of trypsin; format: physicochemical; conditions: isolated protein, 0.5 h; summary of the method: as §1

For `CC(C)C[C@@H]1NC(=O)[C@H](CCCCN)NC(=O)[C@H](Cc2ccc(O)cc2)NC(=O)CNC(=O)[C@@H]2CSSC[C@H](NC1=O)C(=O)N[C@@H](Cc1cnc[nH]1)C(=O)N1C[C@H](O)C[C@H]1C(=O)N[C@H](C(=O)O)CSSC[C@H](NC(=O)[C@@H](NC(=O)CNC(=O)[C@@H](N)CC(N)=O)C(C)C)C(=O)N2`, the Ki [1] was 9 µM.

Work on `CC(C)C[C@@H]1NC(=O)[C@H](CCCCN)NC(=O)CNC(=O)CNC(=O)[C@@H](N)CSSC[C@@H](C(=O)O)NC1=O` (H-CGGKLC-OH; disulfide 1-6) yielded a Ki [1] of 15.1 µM.

`CC(C)C[C@@H]1NC(=O)CNC(=O)[C@H](Cc2ccc(O)cc2)NC(=O)CNC(=O)[C@@H](N)CSSC[C@@H](C(=O)O)NC1=O` (H-CGYGLC-OH; disulfide 1-6) showed a Ki [1] greater than 100 µM.

Work on `NCCCC[C@@H]1NC(=O)[C@H](Cc2ccc(O)cc2)NC(=O)CNC(=O)[C@@H](N)CSSC[C@@H](C(=O)O)NC(=O)CNC1=O` (H-CGYKGC-OH; disulfide 1-6) yielded a Ki [1] of 12 µM.

With `N=C(N)NCCC[C@@H]1NC(=O)[C@H](CCCCN)NC(=O)[C@H](Cc2ccc(O)cc2)NC(=O)CNC(=O)[C@@H](N)CSSC[C@@H](C(=O)O)NC1=O` (H-CGYKRC-OH; disulfide 1-6) the Ki [1] was 5 µM.

In the case of `C[C@@H]1NC(=O)CNC(=O)[C@H](CO)NC(=O)[C@H](CCCCN)NC(=O)[C@H](CCCNC(=N)N)NC(=O)C(CCCCN)NC(=O)CNC1=O` (single isomer, unassigned), the Ki [1] is reported as 11.3 µM and the Stability [2] is reported as “Stable”.

In the case of `N=C(N)NCCC[C@@H]1NC(=O)C(CCCCN)NC(=O)CNC(=O)[C@@H](N)CSSC[C@@H](C(=O)O)NC(=O)[C@H](CO)NC(=O)[C@H](CCCCN)NC1=O` (single isomer, unassigned), the Ki [1] is reported as 1.4 µM, the Ki [3] is reported as greater than 100 µM and the metabolised at 2.5 h, 3.3 µM [4] is reported as 50%. The metabolised at 2.5 h, 6.7 µM [5] was 50%.

With `CC(C)C[C@@H]1NC(=O)[C@H](CCCCN)NC(=O)[C@H](CCCNC(=N)N)NC(=O)C(CCCCN)NC(=O)CNC(=O)[C@@H](N)CSSC[C@@H](C(=O)O)NC1=O` (single isomer, unassigned) the Ki [1] was 2.5 µM, the metabolised at 2.5 h, 3.3 µM [4] was 50% and the metabolised at 2.5 h, 6.7 µM [5] was 50%.

`N=C(N)NCCC[C@@H]1NC(=O)C(CCCCN)NC(=O)CNC(=O)[C@@H](N)CSSC[C@@H](C(=O)O)NC(=O)[C@H](CCCNC(=N)N)NC1=O` (single isomer, unassigned) gave a Ki [1] of 3.5 µM.

In the case of `C[C@@H]1NC(=O)[C@@H](CS)NC(=O)CNC(=O)[C@H](CO)NC(=O)[C@H](CCCCN)NC(=O)[C@H](CCCNC(=N)N)NC(=O)C(CCCCN)NC(=O)CNC1=O` (single isomer, unassigned), the Stability [6] is reported as “Stable”, the Ki [1] is reported as 2.2 µM and the remaining at 4 h [7] is reported as 50%. The Ki [3] was greater than 100 µM and the metabolised at 2.5 h, 3.3 µM [4] was 25%.

In the case of `CC(C)C[C@@H]1NC(=O)[C@H](CCCCN)NC(=O)C(Cc2ccc(O)cc2)NC(=O)CNC(=O)[C@@H](N)CSSC[C@@H](C(=O)O)NC1=O` (single isomer, unassigned), the Ki [1] is reported as 12.5 µM, the Ki [3] is reported as greater than 100 µM and the inhibition (dengue virus type 2) is reported as “inactive”.

For H-CAGKRKSG-OH, the Stability [8] was “Stable” and the Ki [1] was 42 µM.
